Measurements: ChEMBL document CHEMBL1127741, “4-[(Alkylamino)methyl]furo[3,2-c]pyridines: a new series of selective kappa-receptor agonists” (J Med Chem, 1994)

System: Mus musculus
Assay: Antinociceptive activity was measured using the mouse acetylcholine-induced abdominal constriction test following subcutaneous administration of the compound
Format: functional
Conditions: Abdomen, sc
Method in brief: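 Male/female not stated; mice dosed subcutaneously, then challenged with acetylcholine to provoke abdominal constrictions. Inhibition of constrictions scored, and an ED50 (mg/kg, sc) derived for each compound.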

`O=C(Cc1ccc(Cl)c(Cl)c1)N1CCc2c(O)cccc2C1CN1CCCC1` (stereo unspecified) showed an ED50 of 3 µg/kg.
`O=C(Cc1ccc(Cl)c(Cl)c1)N1CCc2occc2C1CN1CC=CCC1` (stereo unspecified) showed an ED50 of 4 µg/kg.
Compound `O=C(Cc1ccc(Cl)c(Cl)c1)N1CCc2occc2[C@H]1CN1CC[C@@H](O)C1` has an ED50 of 30 µg/kg.
`O=C1CCN(CC2c3ccoc3CCN2C(=O)Cc2ccc(Cl)c(Cl)c2)C1` (stereo unspecified) showed an ED50 of 19 µg/kg.
Work on `O=C(Cc1ccc(Cl)c(Cl)c1)N1CCc2occc2C1CN1CCC(O)C1` (stereo unspecified) yielded an ED50 of 2 µg/kg.
In the case of `O=C(Cc1ccc(Cl)c(Cl)c1)N1CCc2c(O)cccc2C1CN1CCC(O)C1` (stereo unspecified), the ED50 is reported as 84 µg/kg.
Work on `Cc1cc2c(o1)CCN(C(=O)Cc1ccc(Cl)c(Cl)c1)C2CN1CCC(O)C1` (stereo unspecified) yielded an ED50 of 12 µg/kg.
`O=C(Cc1ccc(Cl)c(Cl)c1)N1CCC2(CC1CN1CCCC1)OCCO2` (stereo unspecified) gave an ED50 of 1 µg/kg.
In the case of `O=C(Cc1ccc(Cl)c(Cl)c1)N1CCc2occc2C1CN1CCCC1` (stereo unspecified), the ED50 is reported as 30 µg/kg.
For `O=C(Cc1ccc(Cl)c(Cl)c1)N1CCc2occc2[C@@H]1CN1CC[C@H](O)C1`, the ED50 was 1.5 µg/kg.
Compound `O=C(Cc1ccc(Cl)c(Cl)c1)N1CCc2occc2C1CN1CC[C@H](O)C1` (single isomer, unassigned) has an ED50 of 1 µg/kg.
